Assay results reported in ChEMBL document CHEMBL4152184, “NB 06: From a simple lysosomotropic aSMase inhibitor to tools for elucidating the role of lysosomes in signaling apoptosis and LPS-induced inflammation” (Eur J Med Chem, 2018).

Tests used:
MONO-MAC-6 [1] = assay: Upregulation of CXCL3 mRNA expression level in LPS-stimulated human MONO-MAC-6 cells at 5 uM preincubated for 30 mins followed by LPS stimulation measured after 6 hrs by oligonucleotide array hybridization assay (reference value: 5.74); format: functional
MONO-MAC-6 [2] = assay: Upregulation of CCL20 mRNA expression level in LPS-stimulated human MONO-MAC-6 cells at 5 uM preincubated for 30 mins followed by LPS stimulation measured after 1 hr by oligonucleotide array hybridization assay (reference value: 1.07); format: functional
MONO-MAC-6 [3] = assay: Upregulation of CCL20 mRNA expression level in LPS-stimulated human MONO-MAC-6 cells at 5 uM preincubated for 30 mins followed by LPS stimulation measured after 4 hrs by oligonucleotide array hybridization assay (reference value: 10.69); format: functional
MONO-MAC-6 [4] = assay: Downregulation of PTX3 mRNA expression level in human MONO-MAC-6 cells at 5 uM incubated for 30 mins measured after 2 hrs by oligonucleotide array hybridization assay relative to control; format: functional
Procedure, shortened: (§1)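 Total RNA was isolated, transcribed and labeled with DY-647 dye, then co-hybridized with DY-548-labeled cDNA from untreated cells on an inflammation oligonucleotide chip (780 gene probes). Differential expression >1.5 was taken as significant.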

MONO-MAC-6 [5] = assay: Downregulation of PTX3 mRNA expression level in LPS-stimulated human MONO-MAC-6 cells at 5 uM preincubated for 30 mins followed by LPS stimulation measured after 6 hrs by oligonucleotide array hybridization assay (reference value: 3.18); format: functional; procedure, shortened: as §1
MONO-MAC-6 [6] = assay: Downregulation of CXCL10 mRNA expression level in human MONO-MAC-6 cells at 5 uM incubated for 30 mins measured after 4 hrs by oligonucleotide array hybridization assay relative to control; format: functional; procedure, shortened: as §1
MONO-MAC-6 [7] = assay: Downregulation of CXCL10 mRNA expression level in human MONO-MAC-6 cells at 5 uM incubated for 30 mins measured after 6 hrs by oligonucleotide array hybridization assay relative to control; format: functional; procedure, shortened: as §1
MONO-MAC-6 [8] = assay: Downregulation of CXCL2 mRNA expression level in human MONO-MAC-6 cells at 5 uM incubated for 30 mins measured after 1 hr by oligonucleotide array hybridization assay relative to control; format: functional; procedure, shortened: as §1
MONO-MAC-6 [9] = assay: Upregulation of PTGS2 mRNA expression level in human MONO-MAC-6 cells at 5 uM incubated for 30 mins measured after 2 hrs by oligonucleotide array hybridization assay relative to control; format: functional
MONO-MAC-6 [10] = assay: Upregulation of PTGS2 mRNA expression level in human MONO-MAC-6 cells at 5 uM incubated for 30 mins measured after 4 hrs by oligonucleotide array hybridization assay relative to control; format: functional
MONO-MAC-6 [11] = assay: Downregulation of ICAM1 mRNA expression level in LPS-stimulated human MONO-MAC-6 cells at 5 uM preincubated for 30 mins followed by LPS stimulation measured after 2 hrs by oligonucleotide array hybridization assay (reference value: 1.94); format: functional; procedure, shortened: as §1
MONO-MAC-6 [12] = assay: Downregulation of ICAM1 mRNA expression level in human MONO-MAC-6 cells at 5 uM incubated for 30 mins measured after 6 hrs by oligonucleotide array hybridization assay relative to control; format: functional; procedure, shortened: as §1
MONO-MAC-6 [13] = assay: Downregulation of CXCL2 mRNA expression level in human MONO-MAC-6 cells at 5 uM incubated for 30 mins measured after 2 hrs by qRT-PCR method relative to control; format: functional
MONO-MAC-6 [14] = assay: Upregulation of CXCL2 mRNA expression level in LPS-stimulated human MONO-MAC-6 cells at 5 uM preincubated for 30 mins followed by LPS stimulation measured after 4 hrs by qRT-PCR method (reference value: 16.41); format: functional
MONO-MAC-6 [15] = assay: Upregulation of IL-6 mRNA expression level in LPS-stimulated human MONO-MAC-6 cells at 5 uM preincubated for 30 mins followed by LPS stimulation measured after 2 hrs by qRT-PCR method (reference value: […]); format: functional
MONO-MAC-6 [16] = assay: Upregulation of IL23A mRNA expression level in LPS-stimulated human MONO-MAC-6 cells at 5 uM preincubated for 30 mins followed by LPS stimulation measured after 2 hrs by qRT-PCR method (reference value: 1.39); format: functional
MONO-MAC-6 [17] = assay: Downregulation of IL23A mRNA expression level in human MONO-MAC-6 cells at 5 uM incubated for 30 mins measured after 2 hrs by qRT-PCR method relative to control; format: functional
MONO-MAC-6 [18] = assay: Upregulation of IL23A mRNA expression level in LPS-stimulated human MONO-MAC-6 cells at 5 uM preincubated for 30 mins followed by LPS stimulation measured after 6 hrs by qRT-PCR method (reference value: 7.18); format: functional
MONO-MAC-6 [19] = assay: Upregulation of TNFalpha mRNA expression level in LPS-stimulated human MONO-MAC-6 cells at 5 uM preincubated for 30 mins followed by LPS stimulation measured after 4 hrs by qRT-PCR method (reference value: 4.32); format: functional
[20] = biological target: T1, Sphingomyelin phosphodiesterase (Homo sapiens, UniProt P17405); assay: Inhibition of mmLDL-stimulated acid sphingomyelinase in human PBMC lysates using BODIPY FL C5-sphingomyelin as substrate preincubated for 30 mins followed by mmLDL stimulation measured after 2 hrs by HPLC method
T1 sequence (P17405 whole entry): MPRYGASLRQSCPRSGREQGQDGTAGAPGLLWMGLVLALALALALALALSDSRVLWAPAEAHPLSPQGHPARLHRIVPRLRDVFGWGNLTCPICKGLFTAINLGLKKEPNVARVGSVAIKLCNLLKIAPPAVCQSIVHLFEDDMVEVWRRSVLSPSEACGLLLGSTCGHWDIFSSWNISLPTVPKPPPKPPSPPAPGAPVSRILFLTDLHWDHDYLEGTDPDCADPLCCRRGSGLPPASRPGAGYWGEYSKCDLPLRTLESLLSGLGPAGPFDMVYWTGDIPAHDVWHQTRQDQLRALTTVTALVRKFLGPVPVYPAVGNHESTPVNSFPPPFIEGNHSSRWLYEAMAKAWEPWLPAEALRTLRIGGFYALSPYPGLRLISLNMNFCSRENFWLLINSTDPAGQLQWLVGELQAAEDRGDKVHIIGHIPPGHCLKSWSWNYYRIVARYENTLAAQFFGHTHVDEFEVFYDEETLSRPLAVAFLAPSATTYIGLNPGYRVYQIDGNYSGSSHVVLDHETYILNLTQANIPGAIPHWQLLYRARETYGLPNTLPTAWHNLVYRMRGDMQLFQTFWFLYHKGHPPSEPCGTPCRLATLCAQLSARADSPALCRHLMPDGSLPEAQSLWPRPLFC

## COc1ccc(CCN(C)CCCn2c3ccccc3c3ccccc32)cc1
MONO-MAC-6 [1]
  fold change (FC): 1.15
MONO-MAC-6 [2]
  fold change (FC): 1.03
MONO-MAC-6 [3]
  fold change (FC): 4.54
MONO-MAC-6 [4]
  fold change (FC): 1.61
MONO-MAC-6 [5]
  fold change (FC): 1.05
MONO-MAC-6 [6]
  fold change (FC): 2.08
MONO-MAC-6 [7]
  fold change (FC): 6.7
MONO-MAC-6 [8]
  fold change (FC): 1.12
MONO-MAC-6 [9]
  fold change (FC): 2.08
MONO-MAC-6 [10]
  fold change (FC): 1.17
MONO-MAC-6 [11]
  fold change (FC): 1.14
MONO-MAC-6 [12]
  fold change (FC): 1.79
MONO-MAC-6 [13]
  fold change (FC): 1.27
MONO-MAC-6 [14]
  fold change (FC): 8.28
MONO-MAC-6 [15]
  fold change (FC): 6.12
MONO-MAC-6 [16]
  fold change (FC): 1.87
MONO-MAC-6 [17]
  fold change (FC): 1.24
MONO-MAC-6 [18]
  fold change (FC): 1.1
MONO-MAC-6 [19]
  fold change (FC): 1.37
[20]
  IC50: 13 to 17 µM
